# Tested on: monocyte-depleted PBMCs
# Assay: IL-1β secretion assay
# Type: cell-based, human
# Conditions: MD-PBMCs
# How it was run: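 NK cells, MD-PBMCs, PBMCs or granulocytes (1.5 million/mL) or PBMC+granulocytes (0.75 million/mL each), per donor, exposed 24 h, 48 h or 6 days to 0.05–5 μM test compound diluted from DMSO stock, with DMSO controls. Supernatants kept at −70 °C. IL-1β by sandwich ELISA: HRP detection antibody, acid-stopped substrate, A450 against standards. Detection limit 3 pg/mL; triplicates; ANOVA then t test versus control, p<0.05.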
smiles,measurement,setting,value
"CCC[CH2][Sn][CH2]CCC [DBT, Dibutyltin]",Interleukin 1 beta secreted,"donor F145, 48 h, 0.05 μM DBT",780 ± 323 pg/mL
same,Interleukin 1 beta secreted,"donor F145, 48 h, 0.1 μM DBT",2232 ± 1035 pg/mL
same,Interleukin 1 beta secreted,"donor F145, 48 h, 0.25 μM DBT",337 ± 347 pg/mL
same,Interleukin 1 beta secreted,"donor F145, 6 day, 0.05 μM DBT",983 ± 248 pg/mL
same,Interleukin 1 beta secreted,"donor F145, 6 day, 0.1 μM DBT",987 ± 577 pg/mL
same,Interleukin 1 beta secreted,"donor F145, 6 day, 0.25 μM DBT",535 ± 16 pg/mL
same,Interleukin 1 beta secreted,"donor F145, 6 day, 0.5 μM DBT",147 ± 55 pg/mL
same,Interleukin 1 beta secreted,"donor F152, 24 h, 0.05 μM DBT",721 ± 36 pg/mL
same,Interleukin 1 beta secreted,"donor F152, 24 h, 0.1 μM DBT",516 ± 26 pg/mL
same,Interleukin 1 beta secreted,"donor F152, 24 h, 0.25 μM DBT",406 ± 29 pg/mL
same,Interleukin 1 beta secreted,"donor F152, 24 h, 0.5 μM DBT",340 ± 57 pg/mL
same,Interleukin 1 beta secreted,"donor F152, 24 h, 1 μM DBT",224 ± 9 pg/mL
same,Interleukin 1 beta secreted,"donor F152, 24 h, 2.5 μM DBT",83 ± 22 pg/mL
same,Interleukin 1 beta secreted,"donor F152, 24 h, 5 μM DBT",19 ± 12 pg/mL
same,Interleukin 1 beta secreted,"donor F152, 48 h, 0.05 μM DBT",563 ± 54 pg/mL
same,Interleukin 1 beta secreted,"donor F152, 48 h, 0.1 μM DBT",495 ± 72 pg/mL
same,Interleukin 1 beta secreted,"donor F152, 48 h, 0.25 μM DBT",607 ± 71 pg/mL
same,Interleukin 1 beta secreted,"donor F152, 48 h, 0.5 μM DBT",703 ± 34 pg/mL
same,Interleukin 1 beta secreted,"donor F152, 48 h, 1 μM DBT",296 ± 56 pg/mL
same,Interleukin 1 beta secreted,"donor F152, 48 h, 2.5 μM DBT",35 ± 38 pg/mL
same,Interleukin 1 beta secreted,"donor F152, 48 h, 5 μM DBT",86 ± 37 pg/mL
same,Interleukin 1 beta secreted,"donor F152, 6 day, 0.05 μM DBT",81 ± 21 pg/mL
same,Interleukin 1 beta secreted,"donor F152, 6 day, 0.1 μM DBT",71 ± 6 pg/mL
same,Interleukin 1 beta secreted,"donor F152, 6 day, 0.25 μM DBT",118 ± 11 pg/mL
same,Interleukin 1 beta secreted,"donor F152, 6 day, 0.5 μM DBT",161 ± 62 pg/mL
same,Interleukin 1 beta secreted,"donor F152, 6 day, 1 μM DBT",41 ± 7 pg/mL
same,Interleukin 1 beta secreted,"donor F152, 6 day, 2.5 μM DBT",20 ± 18 pg/mL
same,Interleukin 1 beta secreted,"donor F152, 6 day, 5 μM DBT",14 ± 1 pg/mL
same,Interleukin 1 beta secreted,"donor F163, 24 h, 0.05 μM DBT",613 ± 57 pg/mL
same,Interleukin 1 beta secreted,"donor F163, 24 h, 0.1 μM DBT",370 ± 13 pg/mL
same,Interleukin 1 beta secreted,"donor F163, 24 h, 0.25 μM DBT",309 ± 15 pg/mL
same,Interleukin 1 beta secreted,"donor F163, 24 h, 0.5 μM DBT",310 ± 16 pg/mL
same,Interleukin 1 beta secreted,"donor F163, 24 h, 1 μM DBT",130 ± 5 pg/mL
same,Interleukin 1 beta secreted,"donor F163, 24 h, 2.5 μM DBT",70 ± 25 pg/mL
same,Interleukin 1 beta secreted,"donor F163, 24 h, 5 μM DBT",86 ± 44 pg/mL
same,Interleukin 1 beta secreted,"donor F163, 48 h, 0.05 μM DBT",607 ± 86 pg/mL
same,Interleukin 1 beta secreted,"donor F163, 48 h, 0.1 μM DBT",342 ± 34 pg/mL
same,Interleukin 1 beta secreted,"donor F163, 48 h, 0.25 μM DBT",547 ± 68 pg/mL
same,Interleukin 1 beta secreted,"donor F163, 48 h, 0.5 μM DBT",677 ± 378 pg/mL
same,Interleukin 1 beta secreted,"donor F163, 48 h, 1 μM DBT",701 ± 111 pg/mL
same,Interleukin 1 beta secreted,"donor F163, 6 day, 0.05 μM DBT",715 ± 87 pg/mL
same,Interleukin 1 beta secreted,"donor F163, 6 day, 0.1 μM DBT",497 ± 75 pg/mL
same,Interleukin 1 beta secreted,"donor F163, 6 day, 0.25 μM DBT",305 ± 36 pg/mL
same,Interleukin 1 beta secreted,"donor F163, 6 day, 0.5 μM DBT",664 ± 70 pg/mL
same,Interleukin 1 beta secreted,"donor F163, 6 day, 1 μM DBT",175 ± 3 pg/mL
same,Interleukin 1 beta secreted,"donor F166, 24 h, 0.05 μM DBT",6772 ± 386 pg/mL
same,fold increase in IL-1β secretion,"donor F166, 24 h, 0.05 μM DBT",3.0 fold
same,Interleukin 1 beta secreted,"donor F166, 24 h, 0.1 μM DBT",5569 ± 527 pg/mL
same,Interleukin 1 beta secreted,"donor F166, 24 h, 0.25 μM DBT",2788 ± 126 pg/mL
same,Interleukin 1 beta secreted,"donor F166, 24 h, 0.5 μM DBT",158 ± 43 pg/mL
same,Interleukin 1 beta secreted,"donor F166, 48 h, 0.05 μM DBT",14662 ± 1044 pg/mL
same,Interleukin 1 beta secreted,"donor F166, 48 h, 0.1 μM DBT",12941 ± 423 pg/mL
same,Interleukin 1 beta secreted,"donor F166, 48 h, 0.25 μM DBT",5307 ± 349 pg/mL
same,Interleukin 1 beta secreted,"donor F166, 48 h, 0.5 μM DBT",924 ± 101 pg/mL
same,Interleukin 1 beta secreted,"donor F166, 48 h, 1 μM DBT",1075 ± 230 pg/mL
same,Interleukin 1 beta secreted,"donor F166, 48 h, 2.5 μM DBT",1981 ± 3260 pg/mL
same,Interleukin 1 beta secreted,"donor F166, 6 day, 0.05 μM DBT",6655 ± 930 pg/mL
same,Interleukin 1 beta secreted,"donor F166, 6 day, 0.1 μM DBT",4959 ± 11 pg/mL
same,Interleukin 1 beta secreted,"donor F166, 6 day, 0.25 μM DBT",2424 ± 95 pg/mL
same,Interleukin 1 beta secreted,"donor F166, 6 day, 0.5 μM DBT",2118 ± 698 pg/mL
same,fold increase in IL-1β secretion,"third common donor (F152), 24 h, 50 nM DBT",2.1 fold
same,fold increase in IL-1β secretion,"third common donor (F152), 24 h, 100 nM DBT",1.4 fold
